SIRT5 inh = inhibitors of human sirtuin-5 desuccinylase; Q9NXA8; Purified SirT5, succinyl-peptide AMC, trypsin-coupled fluorescence; inhibition, % at 15 µM; 330,000 compounds, 1.1% hits; AID 652115; in the data active means inhibition above about 15%; inconclusive means no clear call, values can overlap the other calls
Target sequence (Q9NXA8 whole entry, looked up): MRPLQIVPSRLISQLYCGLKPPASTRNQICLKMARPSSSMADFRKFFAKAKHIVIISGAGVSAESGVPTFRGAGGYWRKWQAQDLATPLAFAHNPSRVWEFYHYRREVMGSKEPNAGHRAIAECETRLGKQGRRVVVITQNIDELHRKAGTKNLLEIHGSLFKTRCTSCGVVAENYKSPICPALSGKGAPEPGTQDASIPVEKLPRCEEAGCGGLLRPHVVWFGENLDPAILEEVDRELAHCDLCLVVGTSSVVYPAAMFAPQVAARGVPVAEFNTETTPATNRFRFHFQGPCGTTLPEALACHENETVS
AF4-AF9 inh = blocks AF4 peptide binding to human AF9; P42568; AlphaScreen, biotin-AF4 peptide binding to FLAG-AF9; inhibition, % at 10 µM; 350,000 compounds, 0.47% hits;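 active means every replicate reaching a set inhibition limit, whatever the replicate mean, cut at about 25% in these data; inconclusive means mean inhibition reaches that limit but some replicates miss it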
S100A4 inh HTS = inhibitors of human S100A4 binding to myosin IIA peptide | S100A4/TAMRA-MyoIIA peptide fluorescence polarization | inhibition, % at 10.7 µM | 360,000 compounds, 0.14% hits | AID 652163;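 active means mean inhibition of at least 70% across replicates, with every replicate also reaching that level; inconclusive means mean inhibition reaches 70% but some replicates fall short; inactive means mean inhibition below 70%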
Target sequence (P26447 whole entry, looked up): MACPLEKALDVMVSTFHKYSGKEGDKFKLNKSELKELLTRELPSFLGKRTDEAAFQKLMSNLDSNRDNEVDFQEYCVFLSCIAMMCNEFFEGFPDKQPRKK
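Test system: S100A4 monomer protein. Medium: HEPES buffer with Ca2+, pH 7.2. Reagent: fluorescent myosin IIA peptide, 5 nM. Compound dosing: single-point compound testing. Timing: 5 min between mix addition and reading. Benchmarks: DMSO neutral and TFP positive wells.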
CaV13 ICDI inh = Disruptors of the CACNA1D IQ motif to Ca2+-dependent inactivation inhibitor domain association, primary screening, Förster resonance energy transfer in intact living … | 340,000 compounds, 0.098% hits | HEK cells, CFP/YFP FRET ICDI-IQ, plate reader, 10 min; percent FRET-ratio fall versus neutral wells | AID 743397 | inhibition, % at 12.3 µM;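 active means mean replicate inhibition of at least 30% and at least 1% of replicates passing that level; inconclusive means only one of the two criteria is met; inactive means neither criterion is met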
DENV2 CPE rescue = protects cells from dengue virus 2 cytopathic effect; AID 651640; 350,000 compounds, 1.7% hits; DENV2-infected cells, cytopathic effect rescue, plate reader; CPE inhibition, % at 9.99 µM; in the data active means CPE inhibition above about 20%, passing the limit was not always enough; inconclusive means no clear call, values can overlap the other calls; tested in BHK-21 cells
Of the large screens only hits and unclear results are named; the others gave an inactive call; ! = a repeat was not active. This is a sample that favours compounds with a hit; in the whole collection about 2.7% have one here.

CC=Cc1ccc2n(c1=O)C[C@@H]1[C@@H](CO)[C@H](C(=O)N3CCOCC3)[C@H]2N1CC1CCCC1 (mixture of isomers)	DENV2 CPE rescue 36 (no result: CaV13 ICDI inh)
c1ccc2c(C(c3nnnn3-c3ccc4c(c3)OCCO4)N3CCCC3)ccnc2c1 (configuration not stated)	none
O=C(CN1CCN(C(=O)C2CCC2)CC1)Nc1ccc(F)cc1	DENV2 CPE rescue 32
COc1cccc(NC(=O)N2CC(=O)N3[C@H](C2)[C@@H](c2ccc(C#CCC4CCCC4)cc2)[C@@H]3CO)c1	SIRT5 inh 21.5 (no result: CaV13 ICDI inh)
O=C(O)Cc1c[nH]c2cccc(O)c12	SIRT5 inh 33 (no result: CaV13 ICDI inh)
CCCCCCCCN1C(=O)[C@H](CC(=O)NCC2CCCCC2)C[C@@]2(C(=O)OCC)CCC=C12	SIRT5 inh 22
CCNC(=O)[C@H]1[C@H](CO)[C@H]2Cn3c(ccc(-c4ccc(OC)cc4)c3=O)[C@H]2N1Cc1nccs1	none (no result: CaV13 ICDI inh)
CON(C)C(=O)[C@H]1C[C@@H]2[C@H](C[C@@H](c3ccccc3)[C@H]1C)N(c1ccc(F)cc1)C(=O)N2CCCOc1ccccc1	none (no result: SIRT5 inh)
COCC(=O)N1[C@H](CO)[C@@H](c2ccc(-c3cccc(OC)c3)cc2)C12CN(C(C)=O)C2	DENV2 CPE rescue 28.0 (no result: CaV13 ICDI inh)
O=C(Nc1ccc(Cl)c(Cl)c1)N[C@H]1CC[C@@H](CCn2cc(C3CC3)nn2)O[C@H]1CO	none (no result: CaV13 ICDI inh)
Nc1nnc(CC(=O)N/N=C/c2ccc(-c3cccc(C(=O)O)c3)o2)s1	SIRT5 inh 19.7
CN(C)CC(=O)Nc1ccc2c(c1)[C@H]1C[C@H](CC(=O)N(C)C)O[C@H](CO)[C@H]1O2	none (no result: CaV13 ICDI inh)
C[C@@H]1CN([C@H](C)CO)C(=O)c2cccc(NC(=O)CCCCCC(=O)Nc3ccccc3N)c2O[C@@H]1CN(C)Cc1ccc(Oc2ccccc2)cc1	none (no result: CaV13 ICDI inh)
Cc1cccn2c(=O)c(/C=C(\C#N)C(N)=O)c(Oc3ccccc3)nc12	CaV13 ICDI inh 38
COc1ccc2c3c(n(C)c2c1)[C@@H](CO)N(C(=O)Nc1ccc(F)cc1)CC31CN(S(=O)(=O)c2cccs2)C1	DENV2 CPE rescue 46 (no result: SIRT5 inh, S100A4 inh HTS, CaV13 ICDI inh)
CCC(=O)N1CCC2(CC1)CN[C@H](CO)c1c2c2ccc(OC)cc2n1C	none (no result: CaV13 ICDI inh)
CCOC(=O)C1(CCOc2ccccc2)CCN(Cc2ccc(OCCO)cc2)CC1	SIRT5 inh 22, DENV2 CPE rescue inconclusive
Cc1ccc(C(=O)N2CCN(Cc3ccc4c(c3)OCO4)CC2)cc1S(=O)(=O)N1CCOCC1	SIRT5 inh 16.0
C[C@@H]1CCCCO[C@@H](CN(C)S(C)(=O)=O)[C@H](C)CN([C@@H](C)CO)C(=O)c2cc(NC(=O)Cc3ccccc3)ccc2O1	DENV2 CPE rescue 52 (no result: CaV13 ICDI inh)
O=C(C[C@@H]1C[C@H]2c3cc(NC(=O)C4CCOCC4)ccc3O[C@H]2[C@H](CO)O1)NCC1CC1	none (no result: CaV13 ICDI inh)
CCN(CCNCC(O)COCc1ccc(Cl)cc1)c1cccc(C)c1 (configuration not stated)	AF4-AF9 inh 29
CC(=O)N1CCN(C2=Nc3cccc4cccc2c34)CC1	none (no result: SIRT5 inh, AF4-AF9 inh, S100A4 inh HTS, DENV2 CPE rescue)
COCC#Cc1ccc2c(c1)O[C@@H](CN(C)Cc1ccncc1)[C@H](C)CN([C@H](C)CO)S2(=O)=O	DENV2 CPE rescue 20.3 (no result: CaV13 ICDI inh)
C[C@@H]1CCCCO[C@H](CN(C)Cc2ccc(C(=O)O)cc2)[C@H](C)CN([C@@H](C)CO)C(=O)c2cc(NC(=O)Nc3ccc(C(F)(F)F)cc3)ccc2O1	DENV2 CPE rescue 41!
CC(=O)N1[C@H](C)C=C[C@]1(Cc1ccccc1)C(=O)NCc1cc(F)cc(C(F)(F)F)c1	SIRT5 inh 23
O=C1CCN(CCc2ccccc2)CCN1[C@H](COc1ccccc1)c1ccccc1	DENV2 CPE rescue 99 (no result: SIRT5 inh)
Cc1cc(=O)c2c(N(C)C)cccc2[nH]1	AF4-AF9 inh 32
CO[C@@H]1CN(C)C(=O)c2cc(NS(=O)(=O)c3ccc(F)cc3)ccc2OC[C@@H](C)NC[C@@H]1C	none (no result: CaV13 ICDI inh)
CC(C)Sc1nc2c(cnn2-c2ccccc2)c(=O)[nH]1	AF4-AF9 inh 36.5
CCOC(=O)C1CCN(C(=O)C2CC(=O)N(c3ccc4c(c3)OCCO4)C2)CC1 (configuration not stated)	DENV2 CPE rescue 61.5
COC(=O)C[C@H]1CC[C@@H]2[C@H](COC[C@H](O)CN2C(=O)Nc2ccccc2OC)O1	none (no result: CaV13 ICDI inh)
OC[C@H]1Nc2ccc(-c3cccc(F)c3)cc2[C@@H]2[C@H]1CCN2Cc1ccc(F)cc1	DENV2 CPE rescue 48 (no result: CaV13 ICDI inh)
C[C@@H]1CN([C@H](C)CO)C(=O)c2cc(NC(=O)Nc3cccc4ccccc34)ccc2O[C@@H](C)CCCCO[C@@H]1CN(C)Cc1ccc(C(F)(F)F)cc1	DENV2 CPE rescue 72 (no result: SIRT5 inh, AF4-AF9 inh, S100A4 inh HTS, CaV13 ICDI inh)
CC(C)NC(=O)Nc1cccc2c1O[C@@H](CN(C)C(=O)NC(C)C)[C@@H](C)CN([C@@H](C)CO)C2=O	DENV2 CPE rescue 65.9 (no result: CaV13 ICDI inh)
O=C([C@@H]1[C@@H](CO)[C@@H]2Cn3c(cccc3=O)[C@H]1N2C(=O)CC1CC1)N1CCCCC1	DENV2 CPE rescue 148 (no result: CaV13 ICDI inh)
CCC(C)[C@H](NC(=O)[C@@H]1Cc2ccccc2CN1)C(=O)NCc1ccc(OC)cc1 (some centres not stated)	DENV2 CPE rescue inconclusive (no result: CaV13 ICDI inh)
COCCN1C=C(C(=O)OC)C(c2ccc(Cl)cc2)C(C(=O)OC)=C1	CaV13 ICDI inh active (no result: SIRT5 inh)
O=C(c1cccc(F)c1)N1CC(=O)N2[C@H](CO)[C@H](c3ccc(-c4ccccc4F)cc3)[C@@H]2C1	none (no result: CaV13 ICDI inh)
C[C@@H]1CN([C@H](C)CO)C(=O)c2cccc(NC(=O)C3CCOCC3)c2O[C@H]1CN(C)Cc1ccc(Cl)c(Cl)c1	none (no result: CaV13 ICDI inh, DENV2 CPE rescue)
C[C@H](CO)N1C[C@H](C)[C@H](CN(C)Cc2ccncc2)Oc2ncc(C#Cc3ccccc3)cc2C1=O	none (no result: CaV13 ICDI inh)
C[C@@H]1CCCCO[C@H](CN(C)C(=O)CCC(F)(F)F)[C@H](C)CN([C@@H](C)CO)C(=O)c2cc(NC(=O)Nc3ccc4c(c3)OCO4)ccc2O1	DENV2 CPE rescue 26 (no result: CaV13 ICDI inh)
O=C(N[C@@H]1CC[C@@H](CCNS(=O)(=O)c2ccc(Cl)cc2)O[C@@H]1CO)c1cccc(F)c1	none (no result: CaV13 ICDI inh)
Cc1ccc(C)c(-n2c(Cc3cc(=O)[nH]c(=O)[nH]3)nnc2SC(C)C)c1	CaV13 ICDI inh 38.9 (no result: SIRT5 inh)
COCC#Cc1ccc2c(c1)O[C@@H](CN(C)S(C)(=O)=O)[C@@H](C)CN([C@@H](C)CO)S2(=O)=O	none (no result: CaV13 ICDI inh)
OC[C@H]1[C@@H](c2ccc(C#CC3(O)CCCC3)cc2)[C@@H]2CN(Cc3ccccc3F)CCCCN12	DENV2 CPE rescue 41 (no result: CaV13 ICDI inh)
O=C(Nc1ccc(Cl)c(Cl)c1)N[C@@H]1CC[C@H](CCn2cc(C3CCCC3)nn2)O[C@@H]1CO	DENV2 CPE rescue 28 (no result: CaV13 ICDI inh)
CC(C)NC(=O)Nc1cccc2c1O[C@H](CN(C)C(=O)NC(C)C)[C@@H](C)CN([C@H](C)CO)C2=O	DENV2 CPE rescue inconclusive
N#C[C@H]1[C@H](c2ccccc2-c2ccccc2F)[C@@H](CO)N1C(=O)Cc1ccccc1	SIRT5 inh 17.6 (no result: CaV13 ICDI inh)
C[C@H](CO)N1C[C@H](C)[C@@H](CN(C)Cc2ccc3c(c2)OCO3)Oc2ccc(NC(=O)Cc3cn(C)c4ccccc34)cc2C1=O	none (no result: CaV13 ICDI inh)
CCCCNC(=O)c1nc(C2CCN(S(=O)(=O)c3ccc(S(C)(=O)=O)cc3)CC2)oc1-c1ccccc1	none (no result: AF4-AF9 inh)
